# Bioassay records as filed in PubChem BioAssay.
# Rows were chosen to be rich in hits. Some 3.5% of all compounds tested hit in one or more screens of this group.
# ABCG2 block: ABCG2 efflux pump inhibitors, primary screen, multiplex with ABCB1, IgMXP3 cells, flow cytometry; JC-1 efflux; inhibition, % at 6.6 µM; 190,000 tested, 0.1% active; AID 1325, 2008;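 active means inhibition above 80%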;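 further: 0% = DMSO and 100% = nicardipine control wells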
#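 Test system: ABCG2 IgMXP3 and barcoded ABCB1 CCRF-Adr cell mix; Schedule: cells with compound and JC-1, 10 min at 25 °C, rotating, no wash; Technique: flow cytometry of retained JC-1 fluorescence; Measure: % inhibition of efflux relative to nicardipine and DMSO; Controls: nicardipine high and DMSO low controls.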
# ABCB1 inh: ABCB1 efflux pump inhibitors, primary screen, cell-based, multiplex, flow cytometry, ABCG2 counter-screen | 190,000 tested, 0.067% active | ATP-dependent translocase ABCB1 (Homo sapiens), P08183 | inhibition, % at 6.6 µM | CCRF-Adr cells, JC-1 efflux; in the data active means inhibition above about 40%;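 further: 0% = vehicle and 100% = reference inhibitor; higher value means more JC-1 retained so stronger ABCB1 efflux block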
# MEKK3 PB1 HTS: modulators of MEKK3-MEK5 PB1 binding, primary screen, biochemical, wildtype MEKK3, multiplex bead flow cytometry, Alexa488-MEK5. AID 1529, 2009. Mitogen-activated protein kinase kinase kinase 3 (Homo sapiens), Q99759. binding response (% of control), % at 10 µM. 290,000 tested, 1.4% active. bead-based flow cytometry, Alexa488-MEK5 binding to MEKK3; actives lie on both sides; 0 = blocked by unlabeled MEK5, 100 = vehicle;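 active means binding response more than 3 SD above or below the average of its plate-row segment, actives on both sides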;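 further: Alexa488 bead fluorescence after subtracting the streptavidin-only scavenger bead signal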
# Target sequence (Q99759 whole entry, looked up): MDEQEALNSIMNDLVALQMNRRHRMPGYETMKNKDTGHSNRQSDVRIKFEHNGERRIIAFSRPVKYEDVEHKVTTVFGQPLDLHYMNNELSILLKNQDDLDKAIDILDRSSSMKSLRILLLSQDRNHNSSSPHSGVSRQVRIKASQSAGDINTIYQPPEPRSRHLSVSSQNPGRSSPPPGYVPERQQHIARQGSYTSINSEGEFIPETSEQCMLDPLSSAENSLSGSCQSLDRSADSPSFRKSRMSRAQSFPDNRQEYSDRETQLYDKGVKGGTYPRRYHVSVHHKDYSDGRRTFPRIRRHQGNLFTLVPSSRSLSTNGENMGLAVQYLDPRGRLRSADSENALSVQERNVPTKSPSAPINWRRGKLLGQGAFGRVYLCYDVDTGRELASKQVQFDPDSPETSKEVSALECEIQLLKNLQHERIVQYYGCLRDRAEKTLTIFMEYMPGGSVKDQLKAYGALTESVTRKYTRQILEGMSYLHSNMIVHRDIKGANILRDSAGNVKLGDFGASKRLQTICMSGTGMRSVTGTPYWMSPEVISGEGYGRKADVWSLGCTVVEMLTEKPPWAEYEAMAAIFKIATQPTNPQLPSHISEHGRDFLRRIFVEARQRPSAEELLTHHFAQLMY
# WT yeast gro inh: growth inhibition of WT strain, primary screen, mitochondrial fusion inhibitor project, WT and mutant strains, chemical genetic. inhibition, % at 10 µM. AID 1362, 2008. mitochondrial fusion phenotypic screen. 190,000 tested, 2.1% active; in the data active means inhibition above about 58%; tested in S. cerevisiae
# MEKK2 WT-MEK5: modulators of MEK5 binding to wildtype MEKK2, primary screen, biochemical, multiplex bead flow cytometry, Alexa488-MEK5 | Mitogen-activated protein kinase kinase kinase 2 (Homo sapiens), Q9Y2U5 | 290,000 tested, 1.1% active | binding response (% of control), % at 10 µM | Alexa488-MEK5 binding to MEKK2 WT; actives lie on both sides; in the data active means binding response below about 67% or above about 130%
# MEKK2 mut-MEK5: MEK5 binding signal on mutant MEKK2 PB1, primary screen, biochemical, multiplex bead flow cytometry, Alexa488-MEK5. Alexa488-MEK5 binding to MEKK2 mutant. percent response, % at 10 µM. 290,000 tested, 0.35% active. AID 1530, 2009; in the data active means percent response above about 24%, passing the limit was not always enough
# MEKK2wt confirm: modulators of MEK5 binding to wildtype MEKK2, confirmation, biochemical, single concentration, multiplex bead flow cytometry; shares compounds with MEKK3 PB1 HTS; Alexa488-MEK5 binding to MEKK2 WT; actives lie on both sides; binding response (% of control), % at 10 µM; 5,900 tested, 2.4% active; AID 1892, 2009; in the data active means binding response below about 16% or above about 210%; inactive means in between
# MEKK2mut confirm: mutant MEKK2 PB1-MEK5 binding signal retest – biochemical, single concentration, multiplex bead flow cytometry, confirmation. shares compounds with MEKK3 PB1 HTS. Alexa488-MEK5 binding to MEKK2 mutant. percent response, % at 10 µM. 5,900 tested, 2% active. AID 1893, 2009; in the data active means percent response mostly above about 71%, no sharp cut-off; inactive means mostly below about 38%;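 further: higher means compound restores mutant binding toward wildtype level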
# MEKK3-MEK5 inh: MEKK3 wild-type PB1 binding to MEK5, inhibitors, confirmation, biochemical, bead multiplex flow cytometry, single concentration, wildtype; AID 1894, 2009; binding response (% of control), % at 10 µM; Alexa488-MEK5 binding to MEKK3; stronger effect = lower value; 5,900 tested, 1.8% active; shares compounds with MEKK3 PB1 HTS;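 active means binding response below 72% of control, or above a set upper limit, though filed actives all read lower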;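 further: 100% = DMSO only wells and 0% = binding blocked by excess unlabeled MEK5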
# An asterisk follows results filed as active; / = no result shown; [ ] = dose if it differs, or a comment.
SMILES,ABCG2 block,ABCB1 inh,MEKK3 PB1 HTS,WT yeast gro inh,MEKK2 WT-MEK5,MEKK2 mut-MEK5,MEKK2wt confirm,MEKK2mut confirm,MEKK3-MEK5 inh
CCN1CCN(c2cc(C(C)(C)C)nc3c(-c4ccccc4)c(C)nn23)CC1,6,3,104,94*,147*,21,131,12,103
COc1ccc(CN2CCn3nc(C(=O)NC4CC4)cc3C2=O)cc1,-3,0,96,0,97,-7,/,/,/
Cc1c(N2C(=O)C(=O)/C(=C(/O)c3ccc(Cl)cc3)C2c2ccccc2)c(=O)n(-c2ccccc2)n1C (stereo not drawn),0,0,135*,-6,105,0,97,-5,96
O=C(NC1CC1)C1CCN(c2ncnc3c2sc2cccc(F)c23)CC1,-1,-2,101,4,103,0,/,/,/
COCCCNC(=O)c1oc2ccc(S(=O)(=O)N3CCOCC3)cc2c1C,/,/,99,/,99,-1,/,/,/
CCCN(Cc1cc2cc(C)ccc2[nH]c1=O)S(C)(=O)=O,3,0,128*,-9,120,5,101,3,103
COc1cccc(CNC(=O)CCCN2C(=O)C(c3ccccc3)Oc3cccnc32)c1OC (stereo not drawn),/,/,106,/,107,3,/,/,/
Cc1ccc(C(C(=O)NC2CCCCC2)N(C(=O)Cc2c[nH]c3ccccc23)c2ccccc2C)o1 (stereo not drawn),4,1,128*,-1,105,1,102,1,101
Cc1ccc(N2C(=O)C3C(c4ccccc4)N4CCCN4C3(C)C2=O)cc1 (stereo not drawn),-3,0,66*[inhibitor],-11,84,-1,105,2,102
Cc1cccc(NC(=O)C2CCCN(S(=O)(=O)c3cccc4cccnc34)C2)c1 (stereo not drawn),10,2,91,2,102,-2,/,/,/
CCCCOCCCNCC(=O)Nc1ccc(S(N)(=O)=O)cc1,-2,-1,81,6,93,-10,/,/,/
COCCNC(=O)Cn1c(=O)n(Cc2ccc(C(=O)NCCc3ccc(OC)c(OC)c3)cc2)c(=O)c2ccccc21,1,0,37*[inhibitor],-13,45*[inhibitor],-18,102,4,103
CCCCN(C)CCNC(=O)Cn1ncc2c(=O)oc3ccc(C)cc3c21,0,0,100,13,109,2,/,/,/
C#C[C@]1(O)CC[C@H]2[C@@H]3CCc4cc(OC)ccc4[C@H]3CC[C@@]21C,3,0,91,24,94,3,/,/,/
CCCCCc1cc(=O)oc2c(C(CCN3CCCC3)c3cc(OC)c(OC)c(OC)c3)c(OC)cc(OC)c12 (stereo not drawn),/,/,108,/,157*,24*,143,21,109
CCc1ccc2nc(N(CCCN(C)C)C(=O)c3ccc(S(=O)(=O)N4CCCC4)cc3)sc2c1,/,/,106,/,135*,16,134,17,106
O=C(Nc1ccc(S(=O)(=O)NCc2ccccc2)cc1)c1ccccc1[N+](=O)[O-],30,3,158*,-11,106,0,99,0,101
S=c1[nH]nc(-c2cccc(Cl)c2)n1Cc1ccccc1,4,0,97,0,98,-1,/,/,/
CCOC(=O)c1c(NC(=O)CN2CCOCC2)sc2c1CC(C)(C)OC2,1,4,3.0*[inhibitor],2,4.0*[inhibitor],-20,106,3,101
CCCCCCC(C)OC(=O)Nc1cccc2ccccc12 (stereo not drawn),/,/,70*[inhibitor],/,77,1,91,-11,94
